# The source made the active and inactive calls. The rule behind the calls is not given here.
# Columns and labels:
# [1] = Antioxidant activity assessed as DPPH free radical scavenging activity after 30 mins by spectrophotometry; assay type: physicochemical
# Procedure, shortened: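 DPPH radical (final 400 µM, in ethanol) mixed with test compound at 25–400 µM at room temperature; absorbance at 517 nm recorded at intervals over 90 min; % reducing capacity taken at 30 min, IC50 from this; means ± sem of at least two independent experiments.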
# [2] = Cytoprotective activity against H2O2-induced cytotoxicity in mouse C2 cells assessed as cell viability at 1 uM after 24 hrs by MTT assay (reference value: 83.1 +/- 3.5%); assay type: functional; settings: C2, 24 h, read-out: Activity
# [3] = Cytoprotective activity against H2O2-induced cytotoxicity in mouse C2 cells assessed as cell viability at 15 uM after 24 hrs by MTT assay (reference value: 83.1 +/- 3.5%); assay type: functional; settings: C2, 24 h, read-out: Activity
# [4] = Cytoprotective activity against H2O2-induced cytotoxicity in mouse C2 cells assessed as cell viability at 30 uM after 24 hrs by MTT assay (reference value: 83.1 +/- 3.5%); assay type: functional; settings: C2, 24 h, read-out: Activity
# [5] = Cytoprotective activity against H2O2-induced cytotoxicity in mouse C2 cells assessed as cell viability at 50 uM after 24 hrs by MTT assay (reference value: 83.1 +/- 3.5%); assay type: functional; settings: C2, 24 h, read-out: Activity
# [6] = Cytotoxic activity against mouse C2 cells assessed as cell viability at 50 uM after 24 hrs by MTT assay (reference value: 100%); assay type: cell-based; settings: read-out: Activity
# Procedure, shortened: (§1)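 Serum-deprived C2 myoblasts (≥3 h, 70% confluence) incubated with compound alone (DMSO vehicle) for 24 h; MTT read at 540 nm after lysis in 0.1 M HCl/isopropanol, expressed as % of untreated control; means ± sem of ≥3 independent experiments.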
# C2 [7] = assay: Inhibition of H2O2-induced ERK phosphorylation in mouse C2 cells at 15 uM pre-incubated for 30 mins before H2O2 exposure for 15 mins by SDS-PAGE and immunoblotting method; assay type: cell-based
# Procedure, shortened: (§2)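 C2 myoblasts pre-incubated 30 min with compound, then 1 mM H2O2 for 15 min. Lysates in buffer G (30 µg) run on SDS–PAGE and immunoblotted for phospho-ERKs or phospho-JNKs, actin as loading control; ECL, densitometry; means ± sem, ≥3 experiments; one-way ANOVA with Bonferroni post-test.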
# C2 [8] = assay: Inhibition of H2O2-induced JNK phosphorylation in mouse C2 cells at 15 uM pre-incubated for 30 mins before H2O2 exposure for 15 mins by SDS-PAGE and immunoblotting method; assay type: cell-based; procedure, shortened: as §2
# [9] = Cytotoxic activity against mouse C2 cells assessed as cell viability at 15 uM after 24 hrs by MTT assay (reference value: 100%); assay type: cell-based; settings: read-out: Activity; procedure, shortened: as §1
# [10] = Cytoprotective activity against curcumin-induced cytotoxicity in mouse C2 cells assessed as cell viability at 15 uM after 24 hrs by MTT assay (reference value: 83.8 +/- 0.4%); assay type: functional; settings: C2, 24 h, read-out: Activity
# C2 [11] = assay: Inhibition of curcumin-induced ERK phosphorylation in mouse C2 cells at 15 uM pre-incubated for 30 mins before curcumin exposure for 15 mins by SDS-PAGE and immunoblotting method; assay type: cell-based
# Procedure, shortened: (§3)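 Cells pre-treated 30 min with compound, then 50 µM curcumin for 15 min; whole-cell extracts (buffer G, 30 µg) immunoblotted for phospho-ERKs, actin loading control, ECL and densitometry; means ± sem of ≥3 experiments, one-way ANOVA/Bonferroni.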
# C2 [12] = assay: Inhibition of curcumin-induced JNK in mouse C2 cells assessed as reduction in c-Jun phosphorylation at 15 uM pre-incubated for 30 mins before curcumin exposure for 4 hrs by Western blotting method; assay type: cell-based
# Procedure, shortened: (§4)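 After 30 min pre-incubation with compound and 4 h 50 µM curcumin, nuclear extracts prepared by subcellular fractionation (25 µg) immunoblotted for phospho-c-Jun, with total c-Jun as loading control; densitometry, means ± sem of ≥3 experiments, one-way ANOVA/Bonferroni.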
# C2 [13] = assay: Inhibition of curcumin-induced apoptosis in mouse C2 cells assessed as reduction in PARP cleavage at 15 uM pre-incubated for 30 mins before curcumin exposure for 4 hrs by SDS-PAGE and immunoblotting method; assay type: functional, cell-based
# Procedure, shortened: (§5)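 C2 cells pre-incubated 30 min with compound, then 50 µM curcumin for 4 h; buffer G lysates (30 µg) immunoblotted with antibody detecting full-length PARP and the 89 kDa fragment, actin loading control; densitometry, means ± sem of ≥3 experiments, one-way ANOVA with Bonferroni.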
# [14] = Effect on PARP protein level in mouse C2 cells at 15 uM incubated for 30 mins by SDS-PAGE and immunoblotting method; assay type: cell-based; settings: c2, 0.5 h
# C2 [15] = assay: Inhibition of curcumin-induced JNK phosphorylation in mouse C2 cells at 15 uM pre-incubated for 30 mins before curcumin exposure for 2 hrs by SDS-PAGE and immunoblotting method
# C2 [16] = assay: Inhibition of H2O2-induced ERK phosphorylation in mouse C2 cells at 30 uM pre-incubated for 30 mins before H2O2 exposure for 15 mins by SDS-PAGE and immunoblotting method; assay type: cell-based; procedure, shortened: as §2
# C2 [17] = assay: Inhibition of H2O2-induced JNK phosphorylation in mouse C2 cells at 30 uM pre-incubated for 30 mins before H2O2 exposure for 15 mins by SDS-PAGE and immunoblotting method; assay type: cell-based; procedure, shortened: as §2
# C2 [18] = assay: Inhibition of curcumin-induced ERK phosphorylation in mouse C2 cells at 30 uM pre-incubated for 30 mins before curcumin exposure for 15 mins by SDS-PAGE and immunoblotting method; assay type: cell-based; procedure, shortened: as §3
# C2 [19] = assay: Inhibition of curcumin-induced JNK in mouse C2 cells assessed as reduction in c-Jun phosphorylation at 30 uM pre-incubated for 30 mins before curcumin exposure for 4 hrs by Western blotting method; assay type: cell-based; procedure, shortened: as §4
# C2 [20] = assay: Inhibition of curcumin-induced apoptosis in mouse C2 cells assessed as reduction in PARP cleavage at 30 uM pre-incubated for 30 mins before curcumin exposure for 4 hrs by SDS-PAGE and immunoblotting method; assay type: functional, cell-based; procedure, shortened: as §5
# [21] = Effect on PARP protein level in mouse C2 cells at 30 uM incubated for 30 mins by SDS-PAGE and immunoblotting method; assay type: cell-based; settings: c2, 0.5 h
# [22] = Cytotoxic activity against mouse C2 cells assessed as cell viability at 30 uM after 24 hrs by MTT assay (reference value: 100%); assay type: cell-based; settings: read-out: Activity; procedure, shortened: as §1
# [23] = Cytoprotective activity against curcumin-induced cytotoxicity in mouse C2 cells assessed as cell viability at 30 uM after 24 hrs by MTT assay (reference value: 83.8 +/- 0.4%); assay type: functional; settings: C2, 24 h, read-out: Activity
# C2 [24] = assay: Inhibition of curcumin-induced JNK phosphorylation in mouse C2 cells at 30 uM pre-incubated for 30 mins before curcumin exposure for 2 hrs by SDS-PAGE and immunoblotting method
# C2 [25] = assay: Inhibition of curcumin-induced apoptosis in mouse C2 cells assessed as reduction in PARP cleavage at 2.5 uM pre-incubated for 30 mins before curcumin exposure for 4 hrs by SDS-PAGE and immunoblotting method; assay type: functional, cell-based; procedure, shortened: as §5
# [26] = Effect on PARP protein level in mouse C2 cells at 2.5 uM incubated for 30 mins by SDS-PAGE and immunoblotting method; assay type: cell-based; settings: c2, 0.5 h
smiles,measurement,setting,value
Oc1ccc(/C=C/c2cc(O)cc(O)c2)cc1 [RESVERATROL],IC50,[1],96 µM
COc1cc(/C=C/C(=O)CC(=O)/C=C/c2ccc(O)c(OC)c2)ccc1O [CURCUMIN],viability at 1 µM,[2],85.5%
same,viability at 15 µM,[3],90.2%
same,viability at 30 µM,[4],93.1%
same,viability at 50 µM,[5],53.6%
same,"viability at 24 h, 50 µM",[6],83.8%
same,inhibition,C2 [7],55%
same,inhibition,C2 [8],81%
CN1CC(O)(c2ccc(-c3ccccc3)cc2)Oc2ccccc21 (centres undefined),IC50,[1],119 µM
same,viability at 1 µM,[2],84.6%
same,viability at 15 µM,[3],97.1%
same,viability at 30 µM,[4],76.2%
same,viability at 50 µM,[5],71.6%
same,"viability at 24 h, 15 µM",[9],98.1%
same,viability at 15 µM,[10],53.6%
same,inhibition,C2 [7],55%
same,inhibition,C2 [8],81%
same,inhibition,C2 [11],79%
same,inhibition,C2 [12],inactive
same,inhibition,C2 [13],inactive
same,Activity,[14],Non-toxic
same,inhibition,C2 [15],inactive
COc1ccc2[nH]cc(CCNC(C)=O)c2c1 [MELATONIN],viability at 15 µM,[3],92.5%
same,"viability at 24 h, 15 µM",[9],96.9%
same,viability at 15 µM,[10],98.5%
same,inhibition,C2 [11],53%
same,inhibition,C2 [12],57%
same,inhibition,C2 [15],50%
CN1CC(O)(c2ccc(-c3ccccc3)cc2)Sc2ccccc21 (centres undefined),IC50,[1],271 µM
same,viability at 1 µM,[2],81.6%
same,viability at 15 µM,[3],87.1%
same,viability at 30 µM,[4],99.1%
same,viability at 50 µM,[5],97.6%
same,inhibition,C2 [16],55%
same,inhibition,C2 [17],81%
same,inhibition,C2 [18],53%
same,inhibition,C2 [19],40%
same,inhibition,C2 [20],Active
same,Activity,[21],Non-toxic
same,"viability at 24 h, 30 µM",[22],99.5%
same,viability at 30 µM,[23],99.1%
same,inhibition,C2 [24],50%
N#C/C(=C1/Nc2ccccc2S1)c1ccnc(NCCc2cccnc2)n1,inhibition,C2 [25],Active
same,Activity,[26],Non-toxic

# Reference: ChEMBL document CHEMBL3392958, “Evaluation of two novel antioxidants with differential effects on curcumin-induced apoptosis in C2 skeletal myoblasts; involvement of JNKs” (Bioorg Med Chem, 2015)
